Rows were chosen to be rich in hits. Some 7.2% of all compounds tested hit in one or more screens of this group.
PLAP act = human PLAP activation; purified PLAP enzyme, luminescent substrate read-out; stronger effect = higher value; activation fold at 20 µM; 1.2% of 96,000 active; P05187; in the data active = activation fold above about 2
Target sequence (P05187 whole entry, looked up): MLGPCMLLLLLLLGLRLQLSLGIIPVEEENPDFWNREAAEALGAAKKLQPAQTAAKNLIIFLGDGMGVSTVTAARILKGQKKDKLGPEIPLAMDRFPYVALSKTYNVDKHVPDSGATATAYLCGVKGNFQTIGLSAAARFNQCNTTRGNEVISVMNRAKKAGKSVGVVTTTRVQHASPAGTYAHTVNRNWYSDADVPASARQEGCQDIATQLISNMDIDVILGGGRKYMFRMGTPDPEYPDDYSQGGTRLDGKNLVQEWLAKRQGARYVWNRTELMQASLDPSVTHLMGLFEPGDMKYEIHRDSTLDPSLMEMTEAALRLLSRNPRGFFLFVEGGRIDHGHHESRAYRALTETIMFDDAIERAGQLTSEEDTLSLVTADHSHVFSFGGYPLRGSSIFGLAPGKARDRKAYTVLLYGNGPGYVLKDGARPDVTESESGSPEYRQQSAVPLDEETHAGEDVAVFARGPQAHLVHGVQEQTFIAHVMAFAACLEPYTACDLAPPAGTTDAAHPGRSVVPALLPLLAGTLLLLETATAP
PostGolgi yeast = growth inhibition of a yeast mutant, post-Golgi transport screen; post-Golgi transport phenotypic cell assay; inhibition, % at 10 µM; 0.9% of 98,000 active; AID 739;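 also: yeast cells grown in 1536-well plates; yeast grown about 18 h at 30C before absorbance read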
Ecoli tolC = E. coli tolC mutant growth inhibition | E. coli BW25113 tolC mutant growth, OD615 | growth inhibition, % at 10 µM (by protocol) | 2.2% of 65,000 active | AID 573;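 active = growth inhibition at or above a cutoff equal to the mean over every tested compound plus 3 SD, cut at about 60% in these data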;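 also: growth measured after 20 h incubation at 37 °C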
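Test system: E. coli BW25113 ΔtolC::kan bacteria | Medium: Kanamycin-containing LB broth (50 µg/mL) | Dosing: One dose of 10 µM final | Times: 20 h incubation with compound, 37 °C | Detection: Optical density read at 615 nm | Read-out basis: Percent growth inhibition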
PostGolgi ctrl = inhibits growth of the yeast control strain; 5% of 98,000 active; inhibition, % at 10 µM; efflux-deficient yeast background strain, growth absorbance A615, 16 h; AID 738
Ecoli WT expand = E. coli BW25113 growth inhibition, expanded screen; OD600 absorbance; growth inhibition, % at 100 µM; 0.15% of 98,000 active;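 active = growth inhibition above about 50% at one test dose, limit read from the data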;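 also: growth measured after 20 h incubation at 37 °C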
A number is an active result; 0 = inactive; - = not tested or not shown. Rule as the data show it, unless noted: active = inhibition above about 30%; inactive = the rest.

SMILES	PLAP act	PostGolgi yeast	Ecoli tolC	PostGolgi ctrl	Ecoli WT expand
CCn1c(/C=N/n2cnnc2)nc2ccccc21	0	0	0	0	0
O=C(OCc1c(Cl)nc2sccn12)c1cc2c(s1)CCCC2	0	0	0	0	0
O=C(COc1cccc2cccnc12)N1CCc2ccccc2C1	0	0	0	0	0
O=C(c1cn(CC(=O)N2CCCC2)c2ccccc12)C1CCCCC1	0	0	0	0	0
Cc1cccc(N2C(=O)c3cccc4c(N(C)CCO)ccc(c34)C2=O)c1	0	0	0	0	0
O=S(=O)(Nc1nc2ccccc2s1)c1ccc(Br)s1	0	0	75.6	33.0	0
FC(F)(F)c1nc(-c2cccs2)ncc1-c1nnnn1-c1ccc(Cl)cc1	0	0	-	53	0
O=C(NC12CC3CC(CC(C3)C1)C2)c1ccccc1O	0	0	62	0	0
CCc1ccc2[nH]c(=O)c(CN(Cc3ccccc3)C(=O)Nc3ccccc3OC)cc2c1	0	0	-	71	0
O=C(NCC1CCCO1)c1onc(CSc2cccc3ccccc23)c1C(=O)O (centres undefined)	0	0	-	0	0
Cc1ccc2cc(C#N)c(SCC(=O)N3CCCc4ccccc43)nc2c1C	0	0	-	0	0
Cc1nn(C(C)C(=O)NNC(=S)Nc2ccc(F)cc2)c(C)c1[N+](=O)[O-] (centres undefined)	-	0	-	0	0
S=c1[nH]nc(C2CCCCC2)n1/N=C/c1cccs1	0	0	-	0	0
CCOC(=O)N/C(N)=N/c1nc2ccccc2s1	0	0	0	32.7	0
CCCSc1oc(-c2ccco2)nc1S(=O)(=O)c1ccccc1	0	0	83.8	33.0	0
Cc1ccccc1-c1nc(CS(=O)(=O)CC(=O)Nc2cc(F)ccc2F)c(C)o1	0	0	0	92.2	0
COc1ccc(NC(=O)c2cc3sccc3n2Cc2ccc(F)cc2)cc1OC	0	0	-	33	0
CCn1c(SCC(=O)c2ccccc2)nnc1-c1cccs1	0	0	-	0	0
COc1ccc(N2CCN(c3nc4c(c(=O)n(C)c(=O)n4C)n3CCCc3ccccc3)CC2)cc1	0	-	0	-	-
NS(=O)(=O)c1ccc(Nc2nc(-c3ccc4ccccc4c3)cs2)cc1	0	0	-	42	0
Cc1nnc(NC(=O)c2ccc(S(=O)(=O)N3CCCCCC3)cc2)o1	0	0	0	0	0
Cc1sc2nc(SCC(=O)N(C)C)[nH]c(=O)c2c1C	0	0	0	0	0
FC(F)(F)c1nnc(-c2ccccc2)nc1N1CCOCC1	0	0	-	0	0
Cc1ccc2ccc(C(Nc3ccccn3)c3ccccc3)c(O)c2n1 (centres undefined)	0	0	-	0	0
COc1ccc(CNC(=O)C2CCCN(S(=O)(=O)c3cc(C)ccc3OC)C2)cc1 (centres undefined)	0	0	0	40	0
SMILES	PLAP act	PostGolgi yeast	Ecoli tolC	PostGolgi ctrl	Ecoli WT expand
S=c1[nH]nc(Cc2ccccc2)n1Cc1ccco1	2.1	0	0	0	0
CCCCC(c1nnnn1CC1CCCO1)N1CCN(c2cc(Cl)ccc2C)CC1 (centres undefined)	0	0	0	30.8	0
O=C(COC(=O)c1cc(-c2cccs2)nc2ccccc12)NCc1ccco1	0	0	0	0	0
CC(C)c1ccc(-c2nn(-c3ccccc3)cc2C2C(C#N)=C(N)OC3=C2C(=O)CC(C)(C)C3)cc1 (centres undefined)	0	0	-	0	0
Cc1ccc2nc(-c3ccc(O)cc3)c(Nc3ccc4c(c3)OCCO4)n2c1	0	0	-	0	0
CCCn1c(=O)c2ccccc2n2c(SCC(=O)c3ccc(CC)cc3)nnc12	0	0	-	0	0
O=C(CC1(O)C(=O)N(Cc2ccccc2Cl)c2ccccc21)c1ccco1 (centres undefined)	0	0	0	34	0
O=C(O)Cn1c(SCCOc2ccccc2F)nc2ccccc21	0	31.2	0	0	0
O=C(CSc1nnc(-c2cnccn2)n1Cc1ccco1)c1ccccc1	0	0	0	0	0
CCOC(=O)C1CCN(c2ncnc3c2[nH]c2cccc(OC)c23)CC1	0	0	0	0	0
CCCCC(=O)Nc1nc2ccc3nc(C)sc3c2s1	-	0	0	45	0
CCc1cc(=O)oc2cc(OCC(=O)N3CCc4ccccc43)ccc12	0	-	0	-	-
O=C(Nc1ccc(S(=O)(=O)N2CCc3ccccc32)cc1)c1ccc2c(c1)OCO2	0	0	0	37	0
Cn1c(=O)[nH]c(=O)c2c1nc(NC1CCCCC1)n2CCO	-	-	0	-	-
CCOc1cc(/C=N/NC(=O)CNc2ccc(C)cc2)ccc1OC(=O)c1ccccc1	0	0	-	0	0
Cc1c(C(=O)N(C)C)sc2nc(-c3ccccn3)[nH]c(=O)c12	2.9	0	-	0	0
Cc1oc(C(C)(C)C)cc1C(=O)Nc1ccc2c(c1)OCCO2	0	0	80	0	0
O=C(Cc1cnn(-c2ccccc2)c1)c1ccc(O)c(O)c1O	2	0	-	0	0
COc1cc(Cl)c(S(=O)(=O)NCc2ccccn2)cc1Cl	2.3	0	-	0	0
COc1ccc(NC(=S)NNC(=O)C(C)n2nc(C)c([N+](=O)[O-])c2C)cc1 (centres undefined)	2.3	0	-	0	0
Cc1cc(NC(=O)C2COc3ccccc3O2)no1 (centres undefined)	0	0	0	0	0
COCCCNC(=O)CS(=O)(=O)Cc1nc(-c2ccccc2C)oc1C	0	0	0	0	0
O=C(CCn1c(=O)c2sccc2n(CC(=O)OCc2ccccc2)c1=O)NCc1ccccc1	0	0	-	0	0
COc1ccc(Cl)cc1N1CCN(CCNC(=O)Nc2ccccc2C)CC1	0	0	62.8	0	0
O=C(Nc1cn(-c2ccccc2)nc1-c1cccs1)c1ccco1	0	0	0	0	0
SMILES	PLAP act	PostGolgi yeast	Ecoli tolC	PostGolgi ctrl	Ecoli WT expand
CCCCCCCCC[n+]1cccc2c3ccccc3ccc21	0	0	-	98.3	70.0
Cc1nc(N2CCN(S(=O)(=O)c3ccccc3)CC2)c2c3c(sc2n1)CC(C)CC3 (centres undefined)	0	0	-	0	0
COc1ccc(-c2noc(C3CCCN(S(=O)(=O)c4cccc(Cl)c4C)C3)n2)cc1OC (centres undefined)	0	0	0	49.7	0
COc1ccc(C(F)(F)F)cc1N/C=C\c1nnnn1-c1ccccc1	0	0	-	0	0
CN1C(=O)NC(c2ccc(O)cc2)C(C(=O)c2cccs2)C1(O)C(F)(F)F (centres undefined)	0	0	0	0	80.0
O=S(=O)(c1ccccc1Cl)N1CCCC(c2nc(-c3cccnc3)no2)C1 (centres undefined)	0	0	0	0	0
Cc1ccc(CN2C(=O)CCSc3ccc(Cl)cc32)cc1	0	0	-	46	0
COc1ccc(Nc2ccc3c(c2)=NC2(CCCCC2)[N+]=3[O-])cc1	0	0	0	0	0
COc1ccc(-c2noc(C3CCCN(S(=O)(=O)c4ccc(C)c(Cl)c4)C3)n2)cc1OC (centres undefined)	0	0	0	0	0
COc1ccc(-c2cc(C(F)(F)F)nc(NC3CCCC3)n2)cc1OC	0	0	0	34	0
S=C(Nc1ccccc1)N1CCn2c1nc1ccccc12	0	0	-	38.0	0
Cc1nc(-c2cccc(NS(=O)(=O)c3cccc4ccccc34)c2)cs1	0	0	-	63	0

Assay outcomes: PubChem, several laboratories
